Data on 6 compounds can be found in ChEMBL document CHEMBL2057152, “Synthesis and antibacterial activity against Clostridium difficile of novel demethylvancomycin derivatives” (2012).

Holding throughout (type): functional
Assay [1] concerns Clostridioides difficile. Put plainly: Ratio of MIC for vancomycin to compound MIC for Clostridium difficile ATCC 43255 after 16 hrs by two-fold serial dilution method.
The test system of assay [2] is Enterococcus faecalis. Briefly: Antibacterial activity against Enterococcus faecalis ATCC 700802 after 16 hrs by two-fold serial dilution method. Particulars: ATCC 700802, 16 h. In short, it runs like this:
(§1)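 CLSI agar dilution MIC. Compounds are dissolved in 50% water in DMSO as a stock, twofold serially diluted in sterile water, then diluted 10-fold into Mueller-Hinton agar. Organisms are grown in MH broth at 35 °C for 8 h and adjusted to 0.5 McFarland. They are applied to the drug-containing plates by multipoint inoculator and incubated at 35 °C for 16 h. Vancomycin and demethylvancomycin serve as controls.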

The test system of assay [3] is Clostridioides difficile. Put plainly: Antibacterial activity against Clostridium difficile IQCC 23903 after 16 hrs by two-fold serial dilution method. Particulars: IQCC 23903, 16 h. In short, it runs like this:
as §1

For assay [4], the system named is Clostridioides difficile. Briefly: Ratio of MIC for demethylvancomycin to compound MIC for Clostridium difficile ATCC 700792 after 16 hrs by two-fold serial dilution method.
In assay [5] the test system is Clostridioides difficile. Briefly: Ratio of MIC for demethylvancomycin to compound MIC for Clostridium difficile ATCC 700057 after 16 hrs by two-fold serial dilution method.
The test system of assay [6] is Clostridioides difficile. Briefly: Ratio of MIC for demethylvancomycin to compound MIC for Clostridium difficile ATCC 43255 after 16 hrs by two-fold serial dilution method.
Assay [7] deals with Clostridioides difficile. Briefly: Antibacterial activity against Clostridium difficile ATCC 700792 after 16 hrs by two-fold serial dilution method. Particulars: ATCC 700792, 16 h. An outline of the steps: as §1
The test system of assay [8] is Clostridioides difficile. Briefly: Ratio of MIC for demethylvancomycin to compound MIC for Clostridium difficile IQCC 23903 after 16 hrs by two-fold serial dilution method.
Assay [9] in a line: Antibacterial activity against Clostridium difficile ATCC 43255 after 16 hrs by two-fold serial dilution method. Particulars: Clostridioides difficile, ATCC 43255, 16 h. An outline of the steps: as §1
Assay [10] deals with Clostridioides difficile. Put plainly: Antibacterial activity against Clostridium difficile ATCC 700057 after 16 hrs by two-fold serial dilution method. Particulars: ATCC 700057, 16 h. An outline of the steps:
as §1

The subject of assay [11] is Clostridioides difficile. Briefly: Ratio of MIC for vancomycin to compound MIC for Clostridium difficile IQCC 23903 after 16 hrs by two-fold serial dilution method.
The subject of assay [12] is Clostridioides difficile. Briefly: Ratio of MIC for vancomycin to compound MIC for Clostridium difficile ATCC 700792 after 16 hrs by two-fold serial dilution method.
The test system of assay [13] is Clostridioides difficile. Briefly: Ratio of MIC for vancomycin to compound MIC for Clostridium difficile ATCC 700057 after 16 hrs by two-fold serial dilution method.
The subject of assay [14] is Enterococcus faecalis. Put plainly: Ratio of MIC for demethylvancomycin to compound MIC for Enterococcus faecalis ATCC 700802 after 16 hrs by two-fold serial dilution method.
Assay [15] relates to Enterococcus faecalis. Put plainly: Ratio of MIC for vancomycin to compound MIC for Enterococcus faecalis ATCC 700802 after 16 hrs by two-fold serial dilution method.

In brackets after ≈: the same amount, converted by molar mass.

As a reminder, the MIC is the lowest concentration found to suppress growth. In the case of `CC(C)C[C@@H](N)C(=O)N[C@H]1C(=O)N[C@@H](CC(N)=O)C(=O)N[C@H]2C(=O)N[C@H]3C(=O)N[C@H](C(=O)N[C@H](C(=O)O)c4cc(O)cc(O)c4-c4cc3ccc4O)[C@H](O)c3ccc(c(Cl)c3)Oc3cc2cc(c3O[C@@H]2O[C@H](CO)[C@@H](O)[C@H](O)[C@H]2O[C@H]2C[C@](C)(NCc3ccc(Br)cc3)[C@H](O)[C@H](C)O2)Oc2ccc(cc2Cl)[C@H]1O`, the Ratio with Clostridioides difficile [1], with Clostridioides difficile [4], in the assay on Clostridioides difficile [5], with Clostridioides difficile [6], in the assay on Clostridioides difficile [8] and in the assay with Clostridioides difficile [11] was 2 each time. In addition, the Ratio in the assay on Clostridioides difficile [12] and in the assay with Clostridioides difficile [13] was 2 in each case. Moreover, the MIC in the assay on Enterococcus faecalis [2] was found to be 8 µg/mL (≈ 4.99 µM); in the assay on Clostridioides difficile [3] it was 0.25 µg/mL (≈ 0.156 µM); against Clostridioides difficile [7], 0.25 µg/mL (≈ 0.156 µM); in assay [9], 0.25 µg/mL (≈ 0.156 µM); against Clostridioides difficile [10], 0.25 µg/mL (≈ 0.156 µM).

For the compound `CC(C)C[C@@H](N)C(=O)N[C@H]1C(=O)N[C@@H](CC(N)=O)C(=O)N[C@H]2C(=O)N[C@H]3C(=O)N[C@H](C(=O)N[C@H](C(=O)O)c4cc(O)cc(O)c4-c4cc3ccc4O)[C@H](O)c3ccc(c(Cl)c3)Oc3cc2cc(c3O[C@@H]2O[C@H](CO)[C@@H](O)[C@H](O)[C@H]2O[C@H]2C[C@](C)(NCc3ccc4ccccc4c3)[C@H](O)[C@H](C)O2)Oc2ccc(cc2Cl)[C@H]1O`, the Ratio in the assay on Clostridioides difficile [1], with Clostridioides difficile [4], with Clostridioides difficile [5], in the assay with Clostridioides difficile [6], with Clostridioides difficile [8] and in the assay on Clostridioides difficile [11] was 2 in each case. Also, the Ratio in the assay on Clostridioides difficile [12] and in the assay on Clostridioides difficile [13] was 2 each time. For the same compound, the MIC against Enterococcus faecalis [2] turned out to be 16 µg/mL (≈ 10.2 µM); against Clostridioides difficile [3], 0.25 µg/mL (≈ 0.159 µM); with Clostridioides difficile [7] it was 0.125 µg/mL (≈ 0.0793 µM); in [9], 0.25 µg/mL (≈ 0.159 µM); against Clostridioides difficile [10], 0.25 µg/mL (≈ 0.159 µM).

For the compound `CC(C)C[C@@H](N)C(=O)N[C@H]1C(=O)N[C@@H](CC(N)=O)C(=O)N[C@H]2C(=O)N[C@H]3C(=O)N[C@H](C(=O)N[C@H](C(=O)O)c4cc(O)cc(O)c4-c4cc3ccc4O)[C@H](O)c3ccc(c(Cl)c3)Oc3cc2cc(c3O[C@@H]2O[C@H](CO)[C@@H](O)[C@H](O)[C@H]2O[C@H]2C[C@](C)(NCc3c4ccccc4cc4ccccc34)[C@H](O)[C@H](C)O2)Oc2ccc(cc2Cl)[C@H]1O`, the Ratio in the assay with Clostridioides difficile [1], in the assay on Clostridioides difficile [4], in the assay on Clostridioides difficile [5], in the assay with Clostridioides difficile [6], with Clostridioides difficile [8] and in the assay with Clostridioides difficile [11] was 2 in each case. Besides, the Ratio in the assay with Clostridioides difficile [12] and in the assay with Clostridioides difficile [13] was 2 each time. Further, the MIC with Enterococcus faecalis [2] worked out at 2 µg/mL (≈ 1.23 µM); in the assay on Clostridioides difficile [3], 0.25 µg/mL (≈ 0.154 µM); with Clostridioides difficile [7] it was 0.25 µg/mL (≈ 0.154 µM); in assay [9] it was 0.25 µg/mL (≈ 0.154 µM); against Clostridioides difficile [10], 0.5 µg/mL (≈ 0.308 µM).

Regarding `CCCCCCCN[C@@]1(C)C[C@H](O[C@H]2[C@H](Oc3c4cc5cc3Oc3ccc(cc3Cl)[C@@H](O)[C@@H](NC(=O)[C@H](N)CC(C)C)C(=O)N[C@@H](CC(N)=O)C(=O)N[C@H]5C(=O)N[C@H]3C(=O)N[C@H](C(=O)N[C@H](C(=O)O)c5cc(O)cc(O)c5-c5cc3ccc5O)[C@H](O)c3ccc(c(Cl)c3)O4)O[C@H](CO)[C@@H](O)[C@@H]2O)O[C@@H](C)[C@H]1O`, the Ratio in the assay with Clostridioides difficile [1], in the assay with Clostridioides difficile [4], in the assay with Clostridioides difficile [5], in the assay on Clostridioides difficile [6], with Clostridioides difficile [8] and with Clostridioides difficile [11] was 2 each time. In addition, the Ratio in the assay with Clostridioides difficile [12] and with Clostridioides difficile [13] was 2 in each case. In addition, the MIC in the assay with Enterococcus faecalis [2] is 8 µg/mL (≈ 5.22 µM); against Clostridioides difficile [3] it was 0.25 µg/mL (≈ 0.163 µM); in the assay with Clostridioides difficile [7], 0.5 µg/mL (≈ 0.326 µM); in assay [9], 0.5 µg/mL (≈ 0.326 µM); in the assay on Clostridioides difficile [10], 0.25 µg/mL (≈ 0.163 µM).

On to `CCCCCCCCCCCN[C@@]1(C)C[C@H](O[C@H]2[C@H](Oc3c4cc5cc3Oc3ccc(cc3Cl)[C@@H](O)[C@@H](NC(=O)[C@H](N)CC(C)C)C(=O)N[C@@H](CC(N)=O)C(=O)N[C@H]5C(=O)N[C@H]3C(=O)N[C@H](C(=O)N[C@H](C(=O)O)c5cc(O)cc(O)c5-c5cc3ccc5O)[C@H](O)c3ccc(c(Cl)c3)O4)O[C@H](CO)[C@@H](O)[C@@H]2O)O[C@@H](C)[C@H]1O`, for which the Ratio with Enterococcus faecalis [14] and in the assay with Enterococcus faecalis [15] was 64 throughout. Also, the MIC (against Enterococcus faecalis [2]; in the assay with Clostridioides difficile [3]; against Clostridioides difficile [7]; in [9]; in the assay on Clostridioides difficile [10]) was 0.5 µg/mL (≈ 0.315 µM) each time.

With `CC(C)C[C@@H](N)C(=O)N[C@H]1C(=O)N[C@@H](CC(N)=O)C(=O)N[C@H]2C(=O)N[C@H]3C(=O)N[C@H](C(=O)N[C@H](C(=O)O)c4cc(O)cc(O)c4-c4cc3ccc4O)[C@H](O)c3ccc(c(Cl)c3)Oc3cc2cc(c3O[C@@H]2O[C@H](CO)[C@@H](O)[C@H](O)[C@H]2O[C@H]2C[C@](C)(NCCC(C)CC(C)(C)C)[C@H](O)[C@H](C)O2)Oc2ccc(cc2Cl)[C@H]1O` (some centres not stated), the Ratio in the assay on Clostridioides difficile [1], in the assay on Clostridioides difficile [4], in the assay on Clostridioides difficile [5], with Clostridioides difficile [6], in the assay with Clostridioides difficile [8] and in the assay on Clostridioides difficile [11] was 2 in each case. The Ratio in the assay on Clostridioides difficile [12] and in the assay on Clostridioides difficile [13] was 2 throughout. Besides, the minimum inhibitory concentration (MIC) against Enterococcus faecalis [2] worked out at 8 µg/mL (≈ 5.12 µM); in the assay on Clostridioides difficile [3] it was 0.25 µg/mL (≈ 0.16 µM); in the assay on Clostridioides difficile [7], 0.5 µg/mL (≈ 0.32 µM); in assay [9], 0.5 µg/mL (≈ 0.32 µM); in the assay on Clostridioides difficile [10], 0.25 µg/mL (≈ 0.16 µM).
